Screening data: PubChem BioAssay, several laboratories
Jurkat NFkB inh: lowers PMA/ionomycin-induced NF-kB signal in Jurkat cells | AID 435003 | 330,000 tested, 0.53% active | PMA/ionomycin-induced NF-kB luciferase reporter, luminescence | inhibition, % at 4 µM; in the data active means inhibition above about 50%
T cruzi inh: blocks replication of Trypanosoma cruzi; T. cruzi beta-gal in NIH3T3, luminescence, 90 h; 300,000 tested, 1.4% active; inhibition, % (no concentration beside the values);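 active means mean inhibition across valid replicates above about 55%, limit read from the data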;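 further: signal also drops with host cell toxicity which is not excluded here; 0% = plate median of DMSO wells and 100% = zero luminescence signal; higher percent means less beta-gal luminescence so fewer parasites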
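Test system: β-gal T. cruzi (Tulahuen C4) inside NIH/3T3 cells / Quantity: 5,000 cells/well / Measured by: luminescence from GalScreen with 0.05% NP40, read after 60 min / Medium: DMEM plus 2% FBS / Measure: parasite load inhibition, % / Reagent: Tulahuen C4 trypomastigotes, 5000/well / Schedule: co-culture of at least 90 h after 3 h attachment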
HSF1 inhib: HSF1 inhibition | NIH3T3-HGL HSE-luciferase, MG132-induced, luminescence 8 h; stronger effect = lower value | activity change, negative = inhibition, % at 7.5 µM (by protocol) | 300,000 tested, 0.77% active | AID 2098;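 active means more than half of replicate wells show activity change below -50%, luminescence cut by over half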;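 further: luciferase reports HSF-1 transcriptional activity via heat shock element; 0% = median of DMSO wells and -100% = zero luminescence signal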
GPR7 antagonist: human neuropeptides B/W receptor 1 antagonism; 290,000 tested, 1.1% active; P48145; GPR7-expressing cells, fluorescence antagonist assay; inhibition, % at 4.4 µM; in the data active means inhibition above about 16%, passing the limit was not always enough;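 further: cells stimulated with the agonist NPW; 0% = agonist with vehicle and 100% = vehicle without agonist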
Target sequence (P48145 whole entry, looked up): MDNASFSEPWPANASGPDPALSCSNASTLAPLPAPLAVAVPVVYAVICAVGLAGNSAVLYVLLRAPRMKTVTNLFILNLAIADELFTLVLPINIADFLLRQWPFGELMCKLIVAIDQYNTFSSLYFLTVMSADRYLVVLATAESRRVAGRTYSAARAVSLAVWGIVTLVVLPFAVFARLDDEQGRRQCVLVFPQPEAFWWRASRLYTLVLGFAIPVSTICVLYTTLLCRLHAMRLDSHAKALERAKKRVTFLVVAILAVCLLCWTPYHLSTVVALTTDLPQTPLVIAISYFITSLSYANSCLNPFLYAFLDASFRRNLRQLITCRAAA
HSF1 activator: increases HSF-1 driven luciferase reporter signal; NIH3T3-HGL HSF-1 luciferase reporter, MG132, 8 h; 100% = twice DMSO control signal; activation, % at 9 µM; 300,000 tested, 1.7% active; AID 504408;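 active means mean replicate activation of at least 50% with a set share of replicates each reaching 50%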;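 further: 0% = median of the neutral control wells and 100% = twice that signal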
697 NFkB inh: lowers PMA/ionomycin-induced NF-kB signal in 697 B cells | 697 B-cell NF-kB luciferase reporter, 16 h | inhibition, % at 4 µM | 330,000 tested, 0.33% active; in the data active means inhibition above about 35%
GPR7 antag cf: human GPR7 antagonism, confirmation assay; inhibition, % at 4.4 µM; shares compounds with GPR7 antagonist; 2,400 tested, 52% active; GPR7-expressing cells, calcium fluorescence antagonist mode; in the data active means inhibition above about 24%;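 further: stimulated with the GPR7 agonist NPW; 0% = agonist plus vehicle and 100% = vehicle alone without agonist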
MCHR1 antag: MCHR1 (human) antagonism in GPR7 counter-screen | MCHR1-expressing cells, fluorescence antagonist assay | shares compounds with GPR7 antagonist | inhibition, % at 4.4 µM | 2,400 tested, 62% active; in the data active means inhibition above about 22%;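 further: 0% = vehicle with agonist and 100% = vehicle without agonist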
Active calls of the source: *; ? = inconclusive; / = not tested or not shown. This is a sample that favours compounds with a hit; in the whole collection about 4.8% have one here.

SMILES	Jurkat NFkB inh	T cruzi inh	HSF1 inhib	GPR7 antagonist	HSF1 activator	697 NFkB inh	others
CCOc1ccc(N=Cc2c(O)n(-c3cc(C)cc(C)c3)c(=O)[nH]c2=O)cc1	1	4	1	24*	32	14	GPR7 antag cf=-4;MCHR1 antag=7
CCOC(=O)c1c(-n2c(C)cc(/C=C3/C(=O)NC(=O)N(CC)C3=O)c2C)sc2c1CCCC2	-3	13	-11	-9	-10	17
Cc1ccsc1C(=O)C1CCCN(Cc2ccc(-n3cccn3)cc2)C1 (stereo unspecified)	3	61*	2	-4	-9	3
CCOP(=O)(Cc1cc(C(=O)CC)c(C)o1)OCC	-25	-2	2	-6	28	-29
CC1=C(C(=O)N2CCC3(CC2)OCCO3)C2(CCC(C)CC2)OC1=O (stereo unspecified)	-9	-8	-4	10	8	8
FC(F)(F)c1ccc(CNCCc2ccc3c(c2)OCO3)cc1	-17	55*	0	-4	-3	-9
Cn1c(O)c(C=NC2CCN(Cc3ccccc3)CC2)c(=O)[nH]c1=O	-3	10	6	-10	29	9
CCc1ccccc1NC(=O)CNC1CCCCC1	-5	-21	-1	25*	-4	22	GPR7 antag cf=0;MCHR1 antag=7
CN(C)CCN=Cc1c(O)n(-c2cccc3ccccc23)c(=O)[nH]c1=O	-31	-17	1	16	11	-12
COc1cc(C)c(CNCCc2c[nH]c3ccccc23)cc1C	15	36	-9	38*	2	-15	GPR7 antag cf=22;MCHR1 antag=55*
COc1cc2c(cc1OC)[C@H]1C(=O)c3ccc4c(c3O[C@H]1CO2)C[C@@H](C(C)(C)O)O4	3	/	/	/	/	-17
O=C1NC(=O)[C@]2(Cc3ccccc3N3CCN(c4ccccc4)CC32)C(=O)N1Cc1ccccc1 (stereo partly specified)	-7	5	22	-11	65*	-30
COc1ccc(C)cc1NC(=O)N1CCC2(CC1)OCCO2	-6	-11	-4	-14	-2	-17
CC(C(=O)c1c[nH]c2ccccc12)N1CCc2ccccc2C1 (stereo unspecified)	-12	16	5	22*	10	-17	GPR7 antag cf=14;MCHR1 antag=17
O=C(Nc1ccc(Cl)cc1)Nc1nccs1	45	-55	17	30*	30	-30	GPR7 antag cf=28*;MCHR1 antag=42*
CCC1(CC)C(=O)NC(=NCCc2c[nH]c3ccccc23)NC1=O	-16	-4	-6	28*	6	5	GPR7 antag cf=-3;MCHR1 antag=7
CCC(=O)c1cn(Cc2ccc(C#N)cc2)c2ccccc12	-13	21	4	27*	-5	-13	GPR7 antag cf=14;MCHR1 antag=15
CCOC(=O)c1ccc(N=C(C)c2c(O)[nH]c(=O)[nH]c2=O)cc1	-3	13	-63*	2	-62	1
Cc1[nH]c2ccc(OC(F)(F)F)cc2c1CCNCc1cccc([N+](=O)[O-])c1	20	?	0	43*	15	-8	GPR7 antag cf=35*;MCHR1 antag=75*
COc1ccc(N2C(=O)NC(=O)/C(=C/c3ccc([N+](=O)[O-])s3)C2=O)cc1	15	32	21	1	64*	13
O=c1cccc2n1CC1CC2CN(S(=O)(=O)c2ccc(F)cc2)C1 (stereo unspecified)	4	-13	1	-3	-6	2
CCOc1cc2c(cc1OCC)-n1cccc1C(c1ccc(C)cc1C)NC2 (stereo unspecified)	-3	33	10	38*	9	9	GPR7 antag cf=19;MCHR1 antag=23*
COc1cccc(N2C(=O)NC(=O)/C(=C/c3ccc([N+](=O)[O-])s3)C2=O)c1	4	41	9	4	14	15
Cc1nc2cc(C(F)(F)F)ccc2n1C1CCN(Cc2nnnn2CCc2ccccc2)CC1	-4	-1	10	20*	17	-5
COC(=O)C(O)(c1ccc(NC(=S)NC(=O)c2ccc(Cl)cc2Cl)cc1)C(F)(F)F (stereo unspecified)	6	5	-3	33*	-11	-42	GPR7 antag cf=56*;MCHR1 antag=60*
SMILES	Jurkat NFkB inh	T cruzi inh	HSF1 inhib	GPR7 antagonist	HSF1 activator	697 NFkB inh	others
Cc1cc(C)cc(N2C(=O)NC(=O)/C(=C\c3cccn3-c3ccc(Cl)cc3)C2=O)c1	13	-26	4	2	9	24
Cc1ccc(OCC(=O)N2CCN(Cc3ccc([N+](=O)[O-])cc3)CC2)cc1	10	23	0	21*	2	4	GPR7 antag cf=28*;MCHR1 antag=36*
CCC12CN3CCN(CC(C3)/C1=N/NC(=O)c1ccncc1)C2	6	-11	-1	-14	-7	4
COc1ccc(-c2nn(Cc3ccccc3)cc2C(=O)NC2CC2)cc1OC	10	/	/	/	/	-6
Cc1cc(=O)oc2cc3c(cc12)CCCN3	-21	3	-3	-5	9	3
CCOC(=O)C(O)(c1ccc(NC(=S)NC(=O)c2ccc(Cl)cc2Cl)c(C)c1)C(F)(F)F (stereo unspecified)	11	12	-8	88*	-1	-31	GPR7 antag cf=93*;MCHR1 antag=97*
CC/C(=N\NC(=O)c1ccccc1Cl)c1c(O)n(C2CCCCC2)c(=O)[nH]c1=O	1	-6	4	35*	12	5	GPR7 antag cf=0;MCHR1 antag=6
Cc1nn(C)c(C)c1P(=S)(c1c(C)nn(C)c1C)N(C)C	3	-12	-10	26*	-1	16	GPR7 antag cf=-11;MCHR1 antag=-3
OCC12COC3c4ccccc4C(OC1)N32 (stereo unspecified)	-2	-11	-5	-4	0	29
CCn1cc(C=C2C(=O)N(C)C(=O)N(C)C2=O)c2ccccc21	8	11	-23	32*	-35	-16	GPR7 antag cf=-8;MCHR1 antag=9
Cc1ccc(C(c2nnnn2Cc2ccccc2)N2CC=C(c3ccc(F)cc3)CC2)cc1 (stereo unspecified)	26	65*	-2	2	5	14
O=C1NC(=O)C(CCc2ccncc2)(CCc2ccncc2)C(=O)N1Cc1ccccc1	13	-22	-71*	-9	-78	11
NC(N)=N/N=C/c1cn(-c2ccccc2)nc1-c1cccs1	26	46	38	-10	39	7
COc1cc2c(cc1OC)-c1c(OC)c(OC)cc3c1C(C2)N(C)CC3 (stereo unspecified)	29	34	4	-8	18	-14
O=C(Nc1nc(-c2ccccc2)c(-c2ccccc2)s1)c1ccc(S(=O)(=O)N(CCCl)CCCl)cc1	17	56*	-12	-10	0	-114
Fc1ccc2c(c1)nnn2C1CCN(Cc2nnnn2C2CCCCC2)CC1	12	25	-3	27*	5	-28	GPR7 antag cf=13;MCHR1 antag=5
